Series [1] has as its target T1, Adrenergic receptor alpha-1 (Homo sapiens, UniProt P35348+P25100+P35368).
T1 sequence (P35348 whole entry): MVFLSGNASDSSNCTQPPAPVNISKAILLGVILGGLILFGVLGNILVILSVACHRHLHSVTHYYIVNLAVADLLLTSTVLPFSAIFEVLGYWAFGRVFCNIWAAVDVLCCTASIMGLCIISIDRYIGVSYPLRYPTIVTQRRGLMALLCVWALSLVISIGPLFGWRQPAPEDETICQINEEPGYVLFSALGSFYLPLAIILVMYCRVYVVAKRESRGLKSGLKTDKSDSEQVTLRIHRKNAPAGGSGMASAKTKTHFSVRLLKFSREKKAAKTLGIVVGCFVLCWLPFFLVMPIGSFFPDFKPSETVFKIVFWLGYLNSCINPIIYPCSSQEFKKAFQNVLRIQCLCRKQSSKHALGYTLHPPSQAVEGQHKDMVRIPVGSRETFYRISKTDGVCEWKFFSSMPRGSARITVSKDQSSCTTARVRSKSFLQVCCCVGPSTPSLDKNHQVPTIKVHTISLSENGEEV
T1 sequence (P25100 whole entry): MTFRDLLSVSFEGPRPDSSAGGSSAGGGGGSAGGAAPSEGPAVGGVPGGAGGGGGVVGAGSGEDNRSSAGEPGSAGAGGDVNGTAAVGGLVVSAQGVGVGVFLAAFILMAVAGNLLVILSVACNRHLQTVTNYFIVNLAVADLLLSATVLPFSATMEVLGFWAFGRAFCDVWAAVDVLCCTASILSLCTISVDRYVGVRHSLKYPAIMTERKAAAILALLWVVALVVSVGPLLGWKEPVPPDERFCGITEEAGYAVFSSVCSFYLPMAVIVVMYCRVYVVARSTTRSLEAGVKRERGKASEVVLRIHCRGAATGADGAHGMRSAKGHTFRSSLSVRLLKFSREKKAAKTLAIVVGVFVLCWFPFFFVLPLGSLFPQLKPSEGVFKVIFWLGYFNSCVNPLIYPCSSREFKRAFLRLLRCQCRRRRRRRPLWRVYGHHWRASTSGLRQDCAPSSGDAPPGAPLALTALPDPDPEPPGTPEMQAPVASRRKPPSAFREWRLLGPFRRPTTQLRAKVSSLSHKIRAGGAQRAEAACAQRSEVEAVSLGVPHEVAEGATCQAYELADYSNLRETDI
T1 sequence (P35368 whole entry): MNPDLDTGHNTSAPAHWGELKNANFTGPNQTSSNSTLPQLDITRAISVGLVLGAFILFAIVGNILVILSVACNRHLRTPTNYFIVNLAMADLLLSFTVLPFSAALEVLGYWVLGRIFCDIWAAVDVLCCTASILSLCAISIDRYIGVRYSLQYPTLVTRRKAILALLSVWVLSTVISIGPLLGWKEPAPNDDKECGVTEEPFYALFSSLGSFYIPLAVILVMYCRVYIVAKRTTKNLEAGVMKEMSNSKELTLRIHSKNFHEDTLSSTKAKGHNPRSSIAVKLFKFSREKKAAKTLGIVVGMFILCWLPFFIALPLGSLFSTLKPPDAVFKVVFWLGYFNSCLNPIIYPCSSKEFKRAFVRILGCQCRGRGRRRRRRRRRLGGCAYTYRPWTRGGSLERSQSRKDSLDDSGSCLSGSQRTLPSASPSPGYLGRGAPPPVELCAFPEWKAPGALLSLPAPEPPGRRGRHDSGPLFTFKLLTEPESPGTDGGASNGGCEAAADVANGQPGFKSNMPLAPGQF
Kind of series: Inhibition of alpha-1 adrenoceptor (unknown origin).

Series [2] can be described thus: Oral bioavailability in jugular vein cannulated Sprague-Dawley rat at 6 mg/kg by HPLC-MS analysis. The series is classed as ADME, organism-based. The following applies: in vivo. The procedure, abridged:
(§1)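 Cannulated, fed Sprague–Dawley rats were given 2 mg/kg intravenously and 6 mg/kg orally. Oral bioavailability came from the two routes. t1/2, plasma clearance and Vdss were estimated. Oral Cmax and AUC were taken over 0–24 h.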

For series [3], the system named is Rattus norvegicus. The series can be described thus: Antihypertensive activity in double transgenic rat overexpressing human renin and human angiotensinogen assessed as reduction in mean arterial pressure at 30 mg/kg, po. It counts as functional, Artery. Put shortly: (§2)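 Double-transgenic rats overexpressing human renin and human angiotensinogen, with telemetry. Each received a single oral dose of 6 or 30 mg/kg. The read-out was mean arterial pressure, reported as the peak change from dosing.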

For series [4], the target named is T2, Renin (Homo sapiens, UniProt P00797).
T2 sequence (P00797 whole entry): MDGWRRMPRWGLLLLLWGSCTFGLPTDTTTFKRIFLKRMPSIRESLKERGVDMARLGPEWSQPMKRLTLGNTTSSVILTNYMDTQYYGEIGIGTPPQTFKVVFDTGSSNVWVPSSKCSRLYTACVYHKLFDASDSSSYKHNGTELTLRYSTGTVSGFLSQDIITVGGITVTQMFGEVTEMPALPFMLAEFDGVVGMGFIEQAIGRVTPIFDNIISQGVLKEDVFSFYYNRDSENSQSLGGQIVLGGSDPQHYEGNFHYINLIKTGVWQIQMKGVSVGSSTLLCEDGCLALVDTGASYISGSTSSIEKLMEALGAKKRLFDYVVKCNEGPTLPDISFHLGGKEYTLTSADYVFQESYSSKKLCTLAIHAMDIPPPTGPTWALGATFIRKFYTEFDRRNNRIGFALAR
The series can be described thus: Inhibition of human recombinant renin expressed in CHO cells using RE(EDANS)IHPFHLVIHTK(Dabcyl)R as substrate incubated for 1 hr prior to substrate addition measured after 2 hrs by FRET-based enzymatic assay.

A short description of series [5]: Volume of distribution at steady state in jugular vein cannulated Sprague-Dawley rat at 2 mg/kg, iv by HPLC-MS analysis. The series is classed as ADME, organism-based. Details: dose 2 mg/kg, route intravenous. The following applies: in vivo, read-out: Vdss. Put shortly: as §1
Series [6] deals with 5-hydroxytryptamine receptor 2B (Homo sapiens, UniProt P41595). The series can be described thus: Inhibition of 5-HT2B (unknown origin).
In series [7] the target is Beta-secretase 1 (Homo sapiens, UniProt P56817). The series can be described thus: Inhibition of human recombinant BACE-1 expressed in baculovirus-infected insect sf9 cells using RE( EDANS)-EVNLDAEF-K(DABSYL)-R as substrate incubated for 1 hr prior to substrate addition measured after 1 hr by FRET-based enzymatic assay.
Series [8] has as its target Voltage-gated inwardly rectifying potassium channel KCNH2 (Homo sapiens, UniProt Q12809). Kind of series: Inhibition of human ERG by dofetilide binding assay. Put shortly:
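hERG affinity from an in vitro dofetilide binding assay. The IC50 is the mean of two independent measurements.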

Series [9] relates to Rattus norvegicus. The series can be described thus: Antihypertensive activity in double transgenic rat overexpressing human renin and human angiotensinogen assessed as reduction in mean arterial pressure at 6 mg/kg, po. The series is classed as functional, Artery. Put shortly:
as §2

A short description of series [10]: AUC (0 to 24 hrs) in jugular vein cannulated Sprague-Dawley rat at 6 mg/kg, po by HPLC-MS analysis. It counts as ADME, organism-based. Also on record: time < 24 hr, dose 6 mg/kg, route oral. Particulars: plasma. The procedure, abridged:
as §1

In series [11] the target is Cathepsin D (Homo sapiens, UniProt P07339). The series can be described thus: Inhibition of human recombinant cathepsin-D expressed in baculovirus-infected insect sf9 cells using Ac- E-D(EDANS)-KPILFFRLG-K(Dabcyl)-E-Amid as substrate incubated for 1 hr prior to substrate addition measured after 1 hr by FRET-based enzymatic assay.
Cathepsin D, sequence (P07339 65-162 limits assumed): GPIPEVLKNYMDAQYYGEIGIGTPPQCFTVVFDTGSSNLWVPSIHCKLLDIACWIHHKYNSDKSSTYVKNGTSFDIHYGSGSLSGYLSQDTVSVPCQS
Cathepsin D, sequence (P07339 169-412 limits assumed): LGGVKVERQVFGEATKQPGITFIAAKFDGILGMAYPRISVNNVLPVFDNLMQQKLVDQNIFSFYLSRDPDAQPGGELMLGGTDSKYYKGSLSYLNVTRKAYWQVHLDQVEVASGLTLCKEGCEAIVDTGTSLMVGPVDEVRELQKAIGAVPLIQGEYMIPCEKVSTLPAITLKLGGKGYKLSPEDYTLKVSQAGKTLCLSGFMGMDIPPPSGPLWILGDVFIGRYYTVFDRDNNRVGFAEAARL

Beta-secretase 1, sequence (P56817 whole entry): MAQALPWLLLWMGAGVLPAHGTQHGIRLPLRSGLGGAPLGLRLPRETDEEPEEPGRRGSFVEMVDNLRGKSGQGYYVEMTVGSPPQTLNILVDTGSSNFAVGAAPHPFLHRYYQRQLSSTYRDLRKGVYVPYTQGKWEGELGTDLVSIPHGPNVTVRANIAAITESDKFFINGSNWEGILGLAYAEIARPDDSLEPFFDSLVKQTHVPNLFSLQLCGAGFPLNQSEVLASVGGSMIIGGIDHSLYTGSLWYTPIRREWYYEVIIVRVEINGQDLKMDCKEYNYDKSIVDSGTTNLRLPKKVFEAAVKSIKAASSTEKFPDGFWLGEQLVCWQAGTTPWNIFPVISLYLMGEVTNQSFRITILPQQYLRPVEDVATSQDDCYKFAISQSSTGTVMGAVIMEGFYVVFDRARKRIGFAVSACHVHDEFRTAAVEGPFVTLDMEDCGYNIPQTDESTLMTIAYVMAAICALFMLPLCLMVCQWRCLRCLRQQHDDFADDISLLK
5-hydroxytryptamine receptor 2B, sequence (P41595 whole entry): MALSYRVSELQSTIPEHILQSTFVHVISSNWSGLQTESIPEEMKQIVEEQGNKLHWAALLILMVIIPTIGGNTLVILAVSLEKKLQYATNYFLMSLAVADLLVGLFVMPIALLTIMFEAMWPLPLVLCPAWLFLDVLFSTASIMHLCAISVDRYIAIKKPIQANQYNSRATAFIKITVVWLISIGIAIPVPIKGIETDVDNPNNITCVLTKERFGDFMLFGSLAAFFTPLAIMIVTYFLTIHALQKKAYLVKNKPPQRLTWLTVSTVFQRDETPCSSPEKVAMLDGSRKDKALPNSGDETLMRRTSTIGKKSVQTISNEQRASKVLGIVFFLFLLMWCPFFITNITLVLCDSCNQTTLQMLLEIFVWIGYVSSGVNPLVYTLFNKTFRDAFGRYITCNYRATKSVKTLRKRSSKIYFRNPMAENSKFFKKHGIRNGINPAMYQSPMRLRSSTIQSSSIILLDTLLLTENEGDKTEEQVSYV
Voltage-gated inwardly rectifying potassium channel KCNH2, sequence (Q12809 whole entry): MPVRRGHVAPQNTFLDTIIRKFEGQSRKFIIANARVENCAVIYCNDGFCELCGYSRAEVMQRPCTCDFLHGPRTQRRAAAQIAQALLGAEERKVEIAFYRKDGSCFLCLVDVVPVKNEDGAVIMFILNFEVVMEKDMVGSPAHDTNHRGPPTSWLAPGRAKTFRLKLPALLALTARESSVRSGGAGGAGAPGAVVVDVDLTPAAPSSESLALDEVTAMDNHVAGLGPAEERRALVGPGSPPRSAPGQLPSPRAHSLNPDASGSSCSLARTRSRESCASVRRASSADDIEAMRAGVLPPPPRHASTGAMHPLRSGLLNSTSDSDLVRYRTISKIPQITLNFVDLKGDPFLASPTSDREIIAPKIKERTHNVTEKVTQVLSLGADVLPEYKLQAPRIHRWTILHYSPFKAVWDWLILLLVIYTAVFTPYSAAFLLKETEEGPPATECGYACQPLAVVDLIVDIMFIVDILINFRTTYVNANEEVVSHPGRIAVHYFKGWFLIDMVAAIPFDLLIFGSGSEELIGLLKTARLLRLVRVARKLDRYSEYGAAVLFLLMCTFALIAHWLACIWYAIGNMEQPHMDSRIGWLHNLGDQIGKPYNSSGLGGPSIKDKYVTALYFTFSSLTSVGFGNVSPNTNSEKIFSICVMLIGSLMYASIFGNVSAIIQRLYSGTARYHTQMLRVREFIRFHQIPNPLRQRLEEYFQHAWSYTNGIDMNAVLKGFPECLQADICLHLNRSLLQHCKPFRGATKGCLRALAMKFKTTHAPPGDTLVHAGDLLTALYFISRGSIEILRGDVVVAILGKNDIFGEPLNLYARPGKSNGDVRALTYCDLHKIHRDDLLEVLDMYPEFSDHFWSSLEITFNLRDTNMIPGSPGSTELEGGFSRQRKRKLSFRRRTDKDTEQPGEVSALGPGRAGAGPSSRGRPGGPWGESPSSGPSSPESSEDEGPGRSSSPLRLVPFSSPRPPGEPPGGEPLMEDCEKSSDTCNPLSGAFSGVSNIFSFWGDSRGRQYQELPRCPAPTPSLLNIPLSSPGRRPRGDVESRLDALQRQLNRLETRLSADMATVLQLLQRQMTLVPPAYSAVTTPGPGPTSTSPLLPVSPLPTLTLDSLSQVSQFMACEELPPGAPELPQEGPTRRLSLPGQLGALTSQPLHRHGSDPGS

Regarding `COCCCOc1cc(C(=O)N(C[C@@H]2CNC[C@H]2Cc2ccccc2)C(C)C)ccc1OC.Cl`, the IC50 – broadly, the concentration that gives 50% inhibition – in [1] was greater than 1 µM; in series [4] it was 0.17 µM; in series [6] it was greater than 1 µM; in [7], greater than 30 µM; in series [8], 14.5 µM; in [11] it was greater than 30 µM. In addition, the bioavailability – broadly, the share of a dose that reaches the circulation, judged against a reference dose that is usually intravenous – in series [2] was determined as 53%. Also, the Activity in series [3] is on record as 35 mmHg; in series [9], 15 mmHg. For the same compound, the Vd in [5] worked out at 2.8 L/kg. The AUC(0-t) (in general, exposure summed from dosing to a finite time, without extrapolation to infinity) at 24 h in [10] stood at 4.81 µM·h.

For the origin of these results see ChEMBL document CHEMBL2321868, “The discovery of novel potent trans-3,4-disubstituted pyrrolidine inhibitors of the human aspartic protease renin from in silico three-dimensional (3D) pharmacophore searches” (J Med Chem, 2013).
